Tests used:
[1] = molecular target: Myosin light chain kinase 2, skeletal/cardiac muscle (Homo sapiens) (UniProt Q9H1R3); assay: Inhibition of human recombinant skMLCK at 500 nM in presence of ATP by radiometric assay relative to control
[2] = molecular target: Serine/threonine-protein kinase MARK1 (Homo sapiens) (UniProt Q9P0L2); assay: Inhibition of human recombinant MARK1 at 500 nM in presence of ATP by radiometric assay relative to control
[3] = molecular target: Cyclin-dependent kinase 5 (Homo sapiens) (UniProt Q00535); assay: Inhibition of human recombinant CDK5 at 500 nM related to control ULK1
[4] = molecular target: T1, Serine/threonine-protein kinase ULK3 (Homo sapiens) (UniProt Q6PHR2); assay: Inhibition of human recombinant ULK3 at 500 nM in presence of ATP by radiometric assay relative to control
T1 sequence (whole entry): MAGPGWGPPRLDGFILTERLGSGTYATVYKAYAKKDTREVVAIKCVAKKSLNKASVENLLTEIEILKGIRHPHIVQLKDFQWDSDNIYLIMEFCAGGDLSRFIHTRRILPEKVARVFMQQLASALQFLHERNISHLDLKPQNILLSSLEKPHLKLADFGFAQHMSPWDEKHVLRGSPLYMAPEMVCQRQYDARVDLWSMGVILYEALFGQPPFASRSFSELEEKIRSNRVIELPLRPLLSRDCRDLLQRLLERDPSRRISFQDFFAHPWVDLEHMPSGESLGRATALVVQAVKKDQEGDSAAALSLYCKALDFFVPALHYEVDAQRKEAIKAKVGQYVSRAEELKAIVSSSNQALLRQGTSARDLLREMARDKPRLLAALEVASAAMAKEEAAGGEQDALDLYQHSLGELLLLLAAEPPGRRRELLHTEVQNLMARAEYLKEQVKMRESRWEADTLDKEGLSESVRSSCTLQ

[5] = molecular target: MAP kinase-interacting serine/threonine-protein kinase 2 (Homo sapiens, UniProt Q9HBH9); assay: Inhibition of human recombinant MNK2 at 500 nM in presence of ATP by radiometric assay relative to control
[6] = molecular target: Death-associated protein kinase 1 (Homo sapiens) (UniProt P53355); assay: Inhibition of human recombinant DAPK1 at 500 nM related to control ULK1
[7] = molecular target: Non-receptor tyrosine-protein kinase TYK2 (Homo sapiens) (UniProt P29597); assay: Inhibition of human recombinant TYK2 at 500 nM related to control ULK1
[8] = molecular target: Glycogen synthase kinase-3 beta (Homo sapiens) (UniProt P49841); assay: Inhibition of human recombinant GSK3B at 15 nM related to control ULK1
[9] = molecular target: Aurora kinase B (Homo sapiens) (UniProt Q96GD4); assay: Inhibition of human recombinant AurB at 15 nM in presence of ATP by radiometric assay relative to control
Procedure, shortened: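 Part of a radiometric in vitro activity panel of 327 recombinant human kinases. Each kinase was tested in duplicate at one inhibitor concentration. Activity remaining was expressed as a percentage of the vehicle control, and percent inhibition was taken as 100 minus that value.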

[10] = molecular target: SRSF protein kinase 2 (Homo sapiens) (UniProt P78362); assay: Inhibition of human recombinant SRPK2 at 15 nM related to control ULK1
[11] = molecular target: RAC-gamma serine/threonine-protein kinase (Homo sapiens) (UniProt Q9Y243); assay: Inhibition of human recombinant AKT3 at 15 nM in presence of ATP by radiometric assay relative to control
Procedure, shortened: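 Panel of 327 recombinant human kinases in radiometric activity assays, each screened in duplicate at a single inhibitor concentration; percent activity remaining relative to vehicle control, percent inhibition taken as 100 minus activity remaining.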

[12] = molecular target: Protein kinase C theta type (Homo sapiens) (UniProt Q04759); assay: Inhibition of human recombinant PKCt at 15 nM related to control ULK1
[13] = molecular target: Tyrosine-protein kinase CSK (Homo sapiens) (UniProt P41240); assay: Inhibition of human recombinant CSK at 40 nM related to control ULK1
[14] = molecular target: cAMP-dependent protein kinase catalytic subunit alpha (Homo sapiens) (UniProt P17612); assay: Inhibition of human recombinant PKACalpha at 40 nM in presence of ATP by radiometric assay relative to control
[15] = molecular target: T2, Activin receptor type-1 (Homo sapiens) (UniProt Q04771); assay: Inhibition of human recombinant ALK2 at 40 nM in presence of ATP by radiometric assay relative to control
T2 sequence (whole entry): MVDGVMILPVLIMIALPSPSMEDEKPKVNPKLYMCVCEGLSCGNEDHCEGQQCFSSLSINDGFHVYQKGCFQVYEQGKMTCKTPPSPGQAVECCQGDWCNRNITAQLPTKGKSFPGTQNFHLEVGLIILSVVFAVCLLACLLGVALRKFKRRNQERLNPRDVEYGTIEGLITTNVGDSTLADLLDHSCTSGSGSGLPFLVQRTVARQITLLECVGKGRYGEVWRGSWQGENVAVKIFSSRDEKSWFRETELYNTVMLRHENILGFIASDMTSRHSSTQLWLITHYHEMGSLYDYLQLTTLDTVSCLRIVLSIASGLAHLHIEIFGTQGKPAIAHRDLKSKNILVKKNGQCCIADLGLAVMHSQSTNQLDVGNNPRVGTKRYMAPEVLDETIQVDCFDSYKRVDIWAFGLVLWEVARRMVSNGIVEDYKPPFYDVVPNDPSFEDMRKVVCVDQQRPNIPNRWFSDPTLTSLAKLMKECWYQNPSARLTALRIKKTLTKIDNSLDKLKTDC
Procedure, shortened: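 Panel of 327 recombinant human kinases, each assayed in vitro by radiometric activity assay in duplicate at a single inhibitor concentration per compound, chosen with reference to its ULK1 inhibition. Activity remaining was expressed as percent of vehicle control, and percent inhibition was calculated as 100 minus percent activity remaining.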

[16] = molecular target: Ribosomal protein S6 kinase alpha-1 (Homo sapiens) (UniProt Q15418); assay: Inhibition of human recombinant RSK1 at 40 nM in presence of ATP by radiometric assay relative to control
Sequence of Ribosomal protein S6 kinase alpha-1 (Homo sapiens) (Q15418 whole entry): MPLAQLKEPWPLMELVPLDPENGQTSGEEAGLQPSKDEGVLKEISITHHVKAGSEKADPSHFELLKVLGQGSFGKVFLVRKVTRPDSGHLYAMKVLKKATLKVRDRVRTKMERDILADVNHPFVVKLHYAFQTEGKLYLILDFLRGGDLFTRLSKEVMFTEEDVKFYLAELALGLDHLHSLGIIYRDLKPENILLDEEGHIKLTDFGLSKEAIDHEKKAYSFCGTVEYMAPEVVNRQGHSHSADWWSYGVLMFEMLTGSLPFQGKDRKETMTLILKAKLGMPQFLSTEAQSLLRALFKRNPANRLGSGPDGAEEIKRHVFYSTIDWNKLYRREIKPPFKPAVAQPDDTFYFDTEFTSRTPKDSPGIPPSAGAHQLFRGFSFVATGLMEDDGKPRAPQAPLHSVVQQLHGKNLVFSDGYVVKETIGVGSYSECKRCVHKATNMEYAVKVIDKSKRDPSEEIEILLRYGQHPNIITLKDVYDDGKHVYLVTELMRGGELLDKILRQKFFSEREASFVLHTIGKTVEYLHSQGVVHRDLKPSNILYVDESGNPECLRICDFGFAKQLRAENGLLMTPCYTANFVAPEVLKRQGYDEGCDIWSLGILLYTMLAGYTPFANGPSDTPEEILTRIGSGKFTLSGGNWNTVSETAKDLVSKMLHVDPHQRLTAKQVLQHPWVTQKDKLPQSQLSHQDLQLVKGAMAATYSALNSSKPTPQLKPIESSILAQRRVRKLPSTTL

Sequence of Myosin light chain kinase 2, skeletal/cardiac muscle (Homo sapiens) (Q9H1R3 whole entry): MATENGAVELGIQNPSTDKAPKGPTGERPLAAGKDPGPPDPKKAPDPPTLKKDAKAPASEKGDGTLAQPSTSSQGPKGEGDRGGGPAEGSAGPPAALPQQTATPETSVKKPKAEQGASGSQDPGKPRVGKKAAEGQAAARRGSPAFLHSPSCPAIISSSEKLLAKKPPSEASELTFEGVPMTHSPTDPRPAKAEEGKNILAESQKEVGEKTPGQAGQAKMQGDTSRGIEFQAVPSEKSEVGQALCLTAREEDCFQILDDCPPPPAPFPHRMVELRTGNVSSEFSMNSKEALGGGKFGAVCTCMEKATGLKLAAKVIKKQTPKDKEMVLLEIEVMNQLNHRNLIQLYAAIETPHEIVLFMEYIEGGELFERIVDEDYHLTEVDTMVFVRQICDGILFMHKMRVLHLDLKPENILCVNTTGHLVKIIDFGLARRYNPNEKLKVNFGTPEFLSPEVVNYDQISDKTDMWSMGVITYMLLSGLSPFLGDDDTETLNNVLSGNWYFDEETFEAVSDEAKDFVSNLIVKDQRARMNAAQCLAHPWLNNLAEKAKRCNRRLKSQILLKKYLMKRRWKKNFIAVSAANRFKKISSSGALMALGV
Sequence of Aurora kinase B (Homo sapiens) (Q96GD4 whole entry): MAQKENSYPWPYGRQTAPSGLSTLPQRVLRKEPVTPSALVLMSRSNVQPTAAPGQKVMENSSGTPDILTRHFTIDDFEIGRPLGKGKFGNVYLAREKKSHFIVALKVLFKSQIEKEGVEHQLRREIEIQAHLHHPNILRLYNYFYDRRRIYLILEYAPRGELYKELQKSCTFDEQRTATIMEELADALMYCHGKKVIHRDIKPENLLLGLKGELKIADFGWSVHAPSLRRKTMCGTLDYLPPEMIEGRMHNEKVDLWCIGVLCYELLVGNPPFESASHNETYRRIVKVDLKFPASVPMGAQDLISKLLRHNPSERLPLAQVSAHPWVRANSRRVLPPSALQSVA
Sequence of Cyclin-dependent kinase 5 (Homo sapiens) (Q00535 whole entry, looked up): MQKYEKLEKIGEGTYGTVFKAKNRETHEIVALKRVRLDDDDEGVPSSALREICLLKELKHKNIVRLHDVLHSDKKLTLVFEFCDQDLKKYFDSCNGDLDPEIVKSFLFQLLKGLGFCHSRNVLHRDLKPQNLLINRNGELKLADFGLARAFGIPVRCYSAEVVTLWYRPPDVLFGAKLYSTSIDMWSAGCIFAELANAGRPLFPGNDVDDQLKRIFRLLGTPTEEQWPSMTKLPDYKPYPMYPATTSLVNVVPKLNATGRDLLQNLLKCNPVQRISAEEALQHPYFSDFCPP
Sequence of Tyrosine-protein kinase CSK (Homo sapiens) (P41240 2-450 limits assumed): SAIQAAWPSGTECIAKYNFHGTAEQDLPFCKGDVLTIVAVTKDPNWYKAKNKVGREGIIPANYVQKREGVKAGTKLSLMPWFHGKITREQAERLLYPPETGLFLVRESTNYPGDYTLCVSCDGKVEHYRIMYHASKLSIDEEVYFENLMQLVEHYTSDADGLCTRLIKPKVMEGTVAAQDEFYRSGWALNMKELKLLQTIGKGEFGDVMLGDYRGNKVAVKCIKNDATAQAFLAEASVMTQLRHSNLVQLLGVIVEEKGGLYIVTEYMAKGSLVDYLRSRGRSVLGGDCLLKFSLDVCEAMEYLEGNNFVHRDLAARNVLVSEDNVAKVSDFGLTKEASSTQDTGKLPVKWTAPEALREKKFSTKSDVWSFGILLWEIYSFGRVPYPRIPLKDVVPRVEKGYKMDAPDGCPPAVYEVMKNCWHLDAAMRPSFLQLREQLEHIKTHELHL
Sequence of Glycogen synthase kinase-3 beta (Homo sapiens) (P49841 whole entry, looked up): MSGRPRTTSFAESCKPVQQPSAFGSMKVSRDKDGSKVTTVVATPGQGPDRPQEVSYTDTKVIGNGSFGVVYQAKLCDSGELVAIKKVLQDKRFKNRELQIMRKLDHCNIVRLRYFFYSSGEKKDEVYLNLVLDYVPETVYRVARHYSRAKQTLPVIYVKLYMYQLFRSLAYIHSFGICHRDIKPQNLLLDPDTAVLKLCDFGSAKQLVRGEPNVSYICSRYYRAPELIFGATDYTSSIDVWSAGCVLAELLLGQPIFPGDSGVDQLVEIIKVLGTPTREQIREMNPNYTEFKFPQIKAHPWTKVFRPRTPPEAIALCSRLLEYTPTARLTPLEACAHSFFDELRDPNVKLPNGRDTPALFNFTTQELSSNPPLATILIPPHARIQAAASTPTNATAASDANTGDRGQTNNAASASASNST
Sequence of Serine/threonine-protein kinase MARK1 (Homo sapiens) (Q9P0L2 whole entry, looked up): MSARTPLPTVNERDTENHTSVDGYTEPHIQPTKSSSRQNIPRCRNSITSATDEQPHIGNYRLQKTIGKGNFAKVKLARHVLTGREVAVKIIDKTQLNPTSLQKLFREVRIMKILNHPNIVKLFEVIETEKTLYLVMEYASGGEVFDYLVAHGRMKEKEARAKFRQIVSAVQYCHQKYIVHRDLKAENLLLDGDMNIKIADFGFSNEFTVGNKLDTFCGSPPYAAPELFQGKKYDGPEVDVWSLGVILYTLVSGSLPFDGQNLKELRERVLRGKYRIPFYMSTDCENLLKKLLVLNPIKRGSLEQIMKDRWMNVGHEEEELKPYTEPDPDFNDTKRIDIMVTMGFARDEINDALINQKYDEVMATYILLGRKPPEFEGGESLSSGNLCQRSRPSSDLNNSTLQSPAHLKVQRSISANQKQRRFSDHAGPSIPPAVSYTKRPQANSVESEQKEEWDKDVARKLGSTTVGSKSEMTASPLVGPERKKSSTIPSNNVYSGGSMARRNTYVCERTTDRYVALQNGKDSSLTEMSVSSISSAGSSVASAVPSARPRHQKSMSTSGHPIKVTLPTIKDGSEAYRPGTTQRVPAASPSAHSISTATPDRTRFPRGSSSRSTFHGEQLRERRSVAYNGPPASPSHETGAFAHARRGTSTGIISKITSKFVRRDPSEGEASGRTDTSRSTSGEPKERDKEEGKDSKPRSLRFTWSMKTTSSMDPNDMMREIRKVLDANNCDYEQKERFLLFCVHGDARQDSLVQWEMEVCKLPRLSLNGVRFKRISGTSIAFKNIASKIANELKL
Sequence of Protein kinase C theta type (Homo sapiens) (Q04759 whole entry, looked up): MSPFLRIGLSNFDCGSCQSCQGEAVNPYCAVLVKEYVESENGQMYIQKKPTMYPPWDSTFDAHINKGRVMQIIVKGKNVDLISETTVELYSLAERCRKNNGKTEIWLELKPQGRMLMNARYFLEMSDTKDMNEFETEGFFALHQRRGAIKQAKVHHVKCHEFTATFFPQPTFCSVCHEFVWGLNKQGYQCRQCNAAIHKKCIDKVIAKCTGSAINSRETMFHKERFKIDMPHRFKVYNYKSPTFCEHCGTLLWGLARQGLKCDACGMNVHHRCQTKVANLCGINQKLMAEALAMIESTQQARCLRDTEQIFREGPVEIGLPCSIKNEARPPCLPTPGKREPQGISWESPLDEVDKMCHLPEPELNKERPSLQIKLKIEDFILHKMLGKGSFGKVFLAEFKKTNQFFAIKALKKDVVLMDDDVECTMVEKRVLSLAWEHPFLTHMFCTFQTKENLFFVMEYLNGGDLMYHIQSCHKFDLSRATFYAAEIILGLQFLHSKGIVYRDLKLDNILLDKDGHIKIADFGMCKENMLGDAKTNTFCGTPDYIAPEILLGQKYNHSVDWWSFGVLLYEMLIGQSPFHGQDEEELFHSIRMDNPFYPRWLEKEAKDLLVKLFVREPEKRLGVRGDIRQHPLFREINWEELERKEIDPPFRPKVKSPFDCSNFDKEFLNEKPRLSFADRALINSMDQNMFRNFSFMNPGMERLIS
Sequence of MAP kinase-interacting serine/threonine-protein kinase 2 (Q9HBH9 whole entry, looked up): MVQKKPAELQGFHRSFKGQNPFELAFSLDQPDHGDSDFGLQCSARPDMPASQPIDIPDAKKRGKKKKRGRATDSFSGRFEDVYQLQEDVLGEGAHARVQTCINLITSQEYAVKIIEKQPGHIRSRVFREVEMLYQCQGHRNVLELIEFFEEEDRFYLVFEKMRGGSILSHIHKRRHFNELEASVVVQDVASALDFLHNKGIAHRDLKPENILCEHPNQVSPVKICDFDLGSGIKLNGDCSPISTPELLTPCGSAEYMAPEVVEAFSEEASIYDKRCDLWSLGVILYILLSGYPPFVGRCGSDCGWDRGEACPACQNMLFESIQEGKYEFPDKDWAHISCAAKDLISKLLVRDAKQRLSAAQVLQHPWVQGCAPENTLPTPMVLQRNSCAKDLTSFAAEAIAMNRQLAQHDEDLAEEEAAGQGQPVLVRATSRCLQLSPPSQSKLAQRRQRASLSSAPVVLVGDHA

## CNC(=O)c1ccccc1Oc1nc(Nc2cc(OC)c(OC)c(OC)c2)ncc1Br
[1]
  inhibition: 0%
[2]
  inhibition: 54%
[3]
  fold change (FC): 0.77
[4]
  inhibition: 84%
[5]
  inhibition: 2%
[6]
  fold change (FC): 0
[7]
  fold change (FC): 1.05

## CC(C)[C@H](NC(=O)c1cc(-c2cnn3cc(-c4ccc(OCCN5CCCCC5)cc4)cnc23)cs1)C(F)(F)F
[8]
  fold change (FC): 0.13
[9]
  inhibition: 18%
[10]
  fold change (FC): 0
[11]
  inhibition: 8%
[12]
  fold change (FC): 0

## O=C(N[C@@H](C1CC1)C(F)(F)F)c1cc(-c2cnn3cc(-c4ccc(F)cc4)cnc23)cs1
[13]
  fold change (FC): 0
[14]
  inhibition: 0%
[15]
  inhibition: 56%
[16]
  inhibition: 8%

Reference: ChEMBL document CHEMBL5653631, “A Potent and Selective ULK1 Inhibitor Suppresses Autophagy and Sensitizes Cancer Cells to Nutrient Stress” (iScience, 2018)
